Paper PMC4929832 (Nature, 2016)

Assays:
FRAP1 = FRAP1 (Homo sapiens, UniProt P42345); assay: kinase panel; assay type: biochemical
ROS = ROS (Homo sapiens, UniProt P08922); assay: kinase panel; assay type: biochemical
RSK1 = RSK1 (Homo sapiens, UniProt Q15418); assay: kinase panel; assay type: biochemical
ALK5 = ALK5 (Homo sapiens, UniProt P36897); assay: kinase panel; assay type: biochemical
RSK2 = RSK2 (Homo sapiens, UniProt P51812); assay: kinase panel; assay type: biochemical
ALK6 = ALK6 (Homo sapiens, UniProt O00238); assay: kinase panel; assay type: biochemical
RSK3 = RSK3 (Homo sapiens, UniProt Q15349); assay: kinase panel; assay type: biochemical
GSK-3-ALPHA = GSK-3-ALPHA (Homo sapiens, UniProt P49840); assay: kinase panel; assay type: biochemical
PHK-GAMMA1 = PHK-GAMMA1 (Homo sapiens, UniProt Q16816); assay: kinase panel; assay type: biochemical
GSK-3-BETA = GSK-3-BETA (Homo sapiens, UniProt P49841); assay: kinase panel; assay type: biochemical
ARK5 = ARK5 (Homo sapiens, UniProt O60285); assay: kinase panel; assay type: biochemical
CSK = CSK (Homo sapiens, UniProt P41240); assay: kinase panel; assay type: biochemical
HCK = HCK (Homo sapiens, UniProt P08631); assay: kinase panel; assay type: biochemical
DDR2 = DDR2 (Homo sapiens, UniProt Q16832); assay: kinase panel; assay type: biochemical
PIM1 = PIM1 (Homo sapiens, UniProt P11309); assay: kinase panel; assay type: biochemical
IGF1R = IGF1R (Homo sapiens, UniProt P08069); assay: kinase panel; assay type: biochemical
SPHK2 = SPHK2 (Homo sapiens, UniProt Q9NRA0); assay: kinase panel; assay type: biochemical
DYRK1B = DYRK1B (Homo sapiens, UniProt Q9Y463); assay: kinase panel; assay type: biochemical
DYRK3 = DYRK3 (Homo sapiens, UniProt O43781); assay: kinase panel; assay type: biochemical
SRMS = SRMS (Homo sapiens, UniProt Q9H3Y6); assay: kinase panel; assay type: biochemical
BRK = BRK (Homo sapiens, UniProt Q13882); assay: kinase panel; assay type: biochemical
SRPK1 = SRPK1 (Homo sapiens, UniProt Q96SB4); assay: kinase panel; assay type: biochemical
EGFR = EGFR (Homo sapiens, UniProt P00533); assay: kinase panel; assay type: biochemical
IRR = IRR (Homo sapiens, UniProt P14616); assay: kinase panel; assay type: biochemical
MST4 = MST4 (Homo sapiens, UniProt Q9P289); assay: kinase panel; assay type: biochemical
TAOK2 = TAOK2 (Homo sapiens, UniProt Q9UL54); assay: kinase panel; assay type: biochemical
JAK2 = JAK2 (Homo sapiens, UniProt O60674); assay: kinase panel; assay type: biochemical
NDR1 = NDR1 (Homo sapiens, UniProt Q15208); assay: kinase panel; assay type: biochemical
NEK1 = NEK1 (Homo sapiens, UniProt Q96PY6); assay: kinase panel; assay type: biochemical
ERB-B2 = ERB-B2 (Homo sapiens, UniProt P04626); assay: kinase panel; assay type: biochemical
NEK6 = NEK6 (Homo sapiens, UniProt Q9HC98); assay: kinase panel; assay type: biochemical
NEK9 = NEK9 (Homo sapiens, UniProt Q8TD19); assay: kinase panel; assay type: biochemical
CDK4-CYCLIND = CDK4-CYCLIND (Homo sapiens, UniProt P11802); assay: kinase panel; assay type: biochemical
PRKD2 = PRKD2 (Homo sapiens, UniProt Q9BZL6); assay: kinase panel; assay type: biochemical
TRKC = TRKC (Homo sapiens, UniProt Q16288); assay: kinase panel; assay type: biochemical
TSSK2 = TSSK2 (Homo sapiens, UniProt Q96PF2); assay: kinase panel; assay type: biochemical
PRKG2 = PRKG2 (Homo sapiens, UniProt Q13237); assay: kinase panel; assay type: biochemical
CDK9-CYCLINT1 = CDK9-CYCLINT1 (Homo sapiens, UniProt P50750); assay: kinase panel; assay type: biochemical
FLT-4 = FLT-4 (Homo sapiens, UniProt P35916); assay: kinase panel; assay type: biochemical
Dopamine Transporter = Dopamine Transporter (Homo sapiens, UniProt Q01959); assay: Dopamine Transporter assay; assay type: binding
Monoamine Oxidase A = Monoamine Oxidase A (Homo sapiens, UniProt P21397); assay: Monoamine Oxidase A assay; assay type: biochemical
Serotonin 5HT2A = Serotonin 5HT2A (Homo sapiens, UniProt P28223); assay: Serotonin 5HT2A calcium flux assay; assay type: cell-based
[1] = test system: L858R/T790M/C797S EGFR Ba/F3 cells; assay: Ba/F3 cell proliferation; assay type: cell-based; conditions: EAI045 in combination with cetuximab, 72 hours
Method in brief: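 Ba/F3 cells, either parental or stably expressing mutant EGFR lines described earlier, were exposed to the test compound for 72 hours. Cell numbers were set empirically. Growth was read by MTS assay. Each point was run in six wells, and each experiment was repeated at least three times. Curves were fitted by non-linear regression to a sigmoidal dose response.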

Chain of PRKD2 (Q9BZL6 whole entry): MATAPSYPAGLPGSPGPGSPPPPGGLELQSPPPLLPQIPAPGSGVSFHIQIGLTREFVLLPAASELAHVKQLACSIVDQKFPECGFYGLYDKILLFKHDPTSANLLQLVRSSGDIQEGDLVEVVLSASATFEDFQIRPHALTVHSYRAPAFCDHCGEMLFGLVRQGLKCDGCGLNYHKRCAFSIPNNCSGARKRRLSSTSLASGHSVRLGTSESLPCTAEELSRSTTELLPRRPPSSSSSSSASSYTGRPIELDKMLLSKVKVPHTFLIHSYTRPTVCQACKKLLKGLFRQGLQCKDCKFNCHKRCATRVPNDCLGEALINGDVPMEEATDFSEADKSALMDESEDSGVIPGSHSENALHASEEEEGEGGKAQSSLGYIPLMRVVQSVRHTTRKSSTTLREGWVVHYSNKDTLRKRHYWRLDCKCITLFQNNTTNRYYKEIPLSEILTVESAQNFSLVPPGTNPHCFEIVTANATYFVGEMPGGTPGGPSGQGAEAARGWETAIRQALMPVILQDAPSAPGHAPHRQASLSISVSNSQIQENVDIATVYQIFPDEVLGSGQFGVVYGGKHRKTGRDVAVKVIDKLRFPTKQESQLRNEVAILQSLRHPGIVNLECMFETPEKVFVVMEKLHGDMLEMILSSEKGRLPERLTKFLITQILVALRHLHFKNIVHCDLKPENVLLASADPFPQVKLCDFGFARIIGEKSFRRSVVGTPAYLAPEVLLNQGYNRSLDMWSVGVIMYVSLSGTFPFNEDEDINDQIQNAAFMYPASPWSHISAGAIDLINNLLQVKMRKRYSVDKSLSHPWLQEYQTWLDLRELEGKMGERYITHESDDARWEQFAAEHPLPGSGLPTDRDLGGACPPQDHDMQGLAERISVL
Chain of TAOK2 (Q9UL54 whole entry): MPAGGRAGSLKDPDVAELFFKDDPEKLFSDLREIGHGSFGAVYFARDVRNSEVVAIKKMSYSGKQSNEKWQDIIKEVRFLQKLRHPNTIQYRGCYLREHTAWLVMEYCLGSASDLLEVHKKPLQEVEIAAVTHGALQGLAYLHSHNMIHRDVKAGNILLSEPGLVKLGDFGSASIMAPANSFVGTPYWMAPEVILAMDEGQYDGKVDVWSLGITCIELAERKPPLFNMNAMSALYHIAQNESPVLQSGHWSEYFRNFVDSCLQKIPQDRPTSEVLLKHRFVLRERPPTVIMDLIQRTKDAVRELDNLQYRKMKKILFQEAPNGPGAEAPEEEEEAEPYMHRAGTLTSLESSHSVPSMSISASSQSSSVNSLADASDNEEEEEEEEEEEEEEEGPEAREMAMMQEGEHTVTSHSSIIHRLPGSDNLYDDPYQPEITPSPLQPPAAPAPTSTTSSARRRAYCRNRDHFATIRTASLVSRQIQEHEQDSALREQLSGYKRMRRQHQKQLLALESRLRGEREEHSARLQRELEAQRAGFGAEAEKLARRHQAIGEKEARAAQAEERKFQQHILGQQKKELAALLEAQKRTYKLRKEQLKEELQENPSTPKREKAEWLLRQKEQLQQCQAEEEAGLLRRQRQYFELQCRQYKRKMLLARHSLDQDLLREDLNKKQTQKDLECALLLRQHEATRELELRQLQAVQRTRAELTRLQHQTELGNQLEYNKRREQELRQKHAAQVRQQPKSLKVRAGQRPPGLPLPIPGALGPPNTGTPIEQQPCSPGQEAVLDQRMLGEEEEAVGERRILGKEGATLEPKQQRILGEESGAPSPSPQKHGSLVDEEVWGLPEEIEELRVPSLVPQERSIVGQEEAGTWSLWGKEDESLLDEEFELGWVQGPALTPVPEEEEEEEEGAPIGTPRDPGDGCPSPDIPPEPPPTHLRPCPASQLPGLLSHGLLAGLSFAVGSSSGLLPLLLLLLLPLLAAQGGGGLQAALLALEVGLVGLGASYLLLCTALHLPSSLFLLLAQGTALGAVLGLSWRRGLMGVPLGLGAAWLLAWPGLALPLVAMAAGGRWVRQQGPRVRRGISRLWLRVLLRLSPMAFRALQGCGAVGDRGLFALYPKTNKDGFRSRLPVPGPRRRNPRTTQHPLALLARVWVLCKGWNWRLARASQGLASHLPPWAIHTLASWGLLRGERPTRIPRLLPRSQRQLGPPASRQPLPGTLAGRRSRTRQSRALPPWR
Chain of ARK5 (O60285 whole entry): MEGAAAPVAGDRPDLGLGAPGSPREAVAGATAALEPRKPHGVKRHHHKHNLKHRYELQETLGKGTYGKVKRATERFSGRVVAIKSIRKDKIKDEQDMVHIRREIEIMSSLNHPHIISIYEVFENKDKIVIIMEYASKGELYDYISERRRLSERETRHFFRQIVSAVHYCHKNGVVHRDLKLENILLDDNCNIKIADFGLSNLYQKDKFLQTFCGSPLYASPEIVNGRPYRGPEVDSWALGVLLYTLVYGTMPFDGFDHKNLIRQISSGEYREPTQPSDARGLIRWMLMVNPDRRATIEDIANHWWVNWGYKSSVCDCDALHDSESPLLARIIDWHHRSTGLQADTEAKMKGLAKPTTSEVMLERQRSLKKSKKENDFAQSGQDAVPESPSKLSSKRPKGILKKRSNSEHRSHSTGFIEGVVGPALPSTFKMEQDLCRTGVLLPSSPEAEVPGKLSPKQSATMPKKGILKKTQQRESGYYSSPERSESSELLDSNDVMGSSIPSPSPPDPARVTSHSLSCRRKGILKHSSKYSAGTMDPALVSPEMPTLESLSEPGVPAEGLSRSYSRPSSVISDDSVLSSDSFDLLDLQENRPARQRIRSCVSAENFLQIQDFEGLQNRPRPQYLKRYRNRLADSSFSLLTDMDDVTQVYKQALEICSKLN
Chain of FLT-4 (P35916 25-1363): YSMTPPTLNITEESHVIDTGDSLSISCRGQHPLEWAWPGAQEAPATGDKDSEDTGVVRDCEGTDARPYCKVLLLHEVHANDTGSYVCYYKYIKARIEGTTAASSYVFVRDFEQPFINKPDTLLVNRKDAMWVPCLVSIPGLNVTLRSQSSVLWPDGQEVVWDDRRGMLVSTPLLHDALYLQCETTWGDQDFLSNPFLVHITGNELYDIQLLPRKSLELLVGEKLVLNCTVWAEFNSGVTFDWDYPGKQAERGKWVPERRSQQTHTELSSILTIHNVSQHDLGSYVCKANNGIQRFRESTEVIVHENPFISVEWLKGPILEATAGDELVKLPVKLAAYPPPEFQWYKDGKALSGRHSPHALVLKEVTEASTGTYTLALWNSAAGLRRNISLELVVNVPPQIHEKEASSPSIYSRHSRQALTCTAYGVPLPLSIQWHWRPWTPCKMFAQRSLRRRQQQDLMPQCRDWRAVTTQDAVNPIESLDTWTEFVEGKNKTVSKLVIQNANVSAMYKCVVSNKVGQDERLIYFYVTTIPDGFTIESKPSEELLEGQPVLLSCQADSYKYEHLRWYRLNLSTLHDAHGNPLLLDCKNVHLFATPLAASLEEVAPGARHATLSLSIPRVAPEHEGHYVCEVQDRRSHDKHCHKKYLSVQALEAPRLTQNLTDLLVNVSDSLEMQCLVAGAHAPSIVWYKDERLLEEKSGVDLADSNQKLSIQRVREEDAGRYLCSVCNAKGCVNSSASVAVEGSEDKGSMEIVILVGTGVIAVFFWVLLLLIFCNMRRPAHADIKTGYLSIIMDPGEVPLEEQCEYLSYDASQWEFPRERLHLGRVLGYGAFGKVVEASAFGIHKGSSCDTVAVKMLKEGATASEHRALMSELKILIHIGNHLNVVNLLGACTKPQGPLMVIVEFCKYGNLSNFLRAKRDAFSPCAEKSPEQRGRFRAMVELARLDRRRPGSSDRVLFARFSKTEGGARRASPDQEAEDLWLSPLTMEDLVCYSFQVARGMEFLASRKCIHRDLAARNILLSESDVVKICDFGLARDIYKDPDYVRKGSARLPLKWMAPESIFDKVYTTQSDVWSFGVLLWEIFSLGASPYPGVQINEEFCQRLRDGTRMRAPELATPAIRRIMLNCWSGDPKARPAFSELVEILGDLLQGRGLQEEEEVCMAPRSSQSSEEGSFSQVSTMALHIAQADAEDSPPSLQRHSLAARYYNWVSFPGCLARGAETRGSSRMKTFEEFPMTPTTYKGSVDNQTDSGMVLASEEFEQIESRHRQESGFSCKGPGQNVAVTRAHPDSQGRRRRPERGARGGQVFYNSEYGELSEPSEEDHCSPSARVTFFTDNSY
Chain of CDK4-CYCLIND (P11802 whole entry): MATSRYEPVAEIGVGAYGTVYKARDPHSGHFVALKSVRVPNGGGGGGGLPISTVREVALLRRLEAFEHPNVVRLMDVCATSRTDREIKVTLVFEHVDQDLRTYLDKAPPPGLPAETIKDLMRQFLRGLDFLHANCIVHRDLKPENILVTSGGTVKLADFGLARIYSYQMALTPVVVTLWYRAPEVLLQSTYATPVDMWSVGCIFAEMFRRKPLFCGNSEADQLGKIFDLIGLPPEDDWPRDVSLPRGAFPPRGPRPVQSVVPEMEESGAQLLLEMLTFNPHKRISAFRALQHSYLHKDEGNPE
Chain of CDK4-CYCLIND (P24385 whole entry partner): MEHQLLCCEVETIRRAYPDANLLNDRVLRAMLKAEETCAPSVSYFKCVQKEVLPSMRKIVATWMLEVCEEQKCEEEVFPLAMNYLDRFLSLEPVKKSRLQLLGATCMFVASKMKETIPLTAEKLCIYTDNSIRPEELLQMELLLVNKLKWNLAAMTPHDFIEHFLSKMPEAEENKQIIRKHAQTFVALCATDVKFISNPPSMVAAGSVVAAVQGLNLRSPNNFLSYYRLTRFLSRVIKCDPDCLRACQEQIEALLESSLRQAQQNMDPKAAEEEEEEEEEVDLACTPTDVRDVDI
Chain of TSSK2 (Q96PF2 whole entry): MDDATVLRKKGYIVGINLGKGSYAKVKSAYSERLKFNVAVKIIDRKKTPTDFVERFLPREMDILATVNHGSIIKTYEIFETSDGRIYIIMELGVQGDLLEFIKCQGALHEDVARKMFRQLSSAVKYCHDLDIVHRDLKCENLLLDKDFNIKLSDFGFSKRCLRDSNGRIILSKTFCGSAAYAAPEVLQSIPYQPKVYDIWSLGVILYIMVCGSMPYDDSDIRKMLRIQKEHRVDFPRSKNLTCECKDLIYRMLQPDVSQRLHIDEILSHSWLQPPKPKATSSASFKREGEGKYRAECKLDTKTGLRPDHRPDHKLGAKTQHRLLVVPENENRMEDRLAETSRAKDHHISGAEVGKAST

inhibition at 1 µM (FRAP1): 0% | inhibition at 1 µM (ROS): 1% | inhibition at 1 µM (RSK1): 0% | inhibition at 1 µM (ALK5): 0% | inhibition at 1 µM (RSK2): 0% | inhibition at 1 µM (ALK6): 0% | inhibition at 1 µM (RSK3): 0% | inhibition at 1 µM (GSK-3-ALPHA): 6% | inhibition at 1 µM (PHK-GAMMA1): 0% | inhibition at 1 µM (GSK-3-BETA): 0% | inhibition at 1 µM (ARK5): 0% | inhibition at 1 µM (CSK): 0% | inhibition at 1 µM (HCK): 0% | inhibition at 1 µM (DDR2): 4% | inhibition at 1 µM (PIM1): 0% | inhibition at 1 µM (IGF1R): 4% | inhibition at 1 µM (SPHK2): 0% | inhibition at 1 µM (DYRK1B): 2% | inhibition at 1 µM (DYRK3): 2% | inhibition at 1 µM (SRMS): 0% | inhibition at 1 µM (BRK): 0% | inhibition at 1 µM (SRPK1): 0% | inhibition at 1 µM (EGFR): 7% | inhibition at 1 µM (IRR): 0% | inhibition at 1 µM (MST4): 0% | inhibition at 1 µM (TAOK2): 0% | inhibition at 1 µM (JAK2): 2% | inhibition at 1 µM (NDR1): 2% | inhibition at 1 µM (NEK1): 0% | inhibition at 1 µM (ERB-B2): 4% | inhibition at 1 µM (NEK6): 0% | inhibition at 1 µM (CDK4-CYCLIND): 0% | inhibition at 1 µM (PRKD2): 2% | inhibition at 1 µM (TRKC): 4% | inhibition at 1 µM (TSSK2): 0% | inhibition at 1 µM (PRKG2): 8% | inhibition at 1 µM (CDK9-CYCLINT1): 6% | inhibition at 1 µM (FLT-4): 1% | IC50 (Dopamine Transporter): > 30 µM | IC50 (Monoamine Oxidase A): > 30 µM | IC50 (Serotonin 5HT2A): > 30 µM
SMILES: O=C(Nc1nccs1)C(c1cc(F)ccc1O)N1Cc2ccccc2C1=O (stereo not shown) [EAI045, 2-(5-fluoro-2-hydroxyphenyl)-2-(1-oxo-2,3-dihydro-1H-isoindol-2-yl)-N-(1,3-thiazol-2-yl)acetamide]
inhibition at 1 µM (NEK9): 0% | inhibition of proliferation [1]: potently inhibited
